Source: article PMC8172216 (Pharmaceutical Biology, 2021)

Key:
[1] = Pharmacokinetics of saponins in rat plasma after oral gavage of raw; format: in vivo, Sprague–Dawley rats; settings: for AUC0–t: SD rats, oral administration of SPN extract 1.0 g/kg; for AUC(0-t) / AUC(0-inf) / Cmax / Tmax / half-life: male, Sprague-Dawley, rat, plasma, po, 1 g/kg, oral gavage of raw P. notoginseng aqueous extract 1 g/kg, n = 6, mean ± SD; for AUC(0-t): AUC0–t; for AUC(0-t) / AUC(0-inf) / Cmax / Tmax: male SD rats; for AUC(0-inf): AUC0–∞; for half-life: t1/2, male SD rats; for time in which the maximum plasma concentration was achieved: after oral administration of RPN or SPN aqueous extract
Outline: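 Male SD rats (200–250 g, n = 6/group) were acclimatised for 7 d and fasted overnight with water. They received a single oral gavage of aqueous extract at 1 g/kg (5 mL/kg). Heparinized orbital blood was taken pre-dose and at 5 min to 48 h, then centrifuged and stored at −40 °C. Plasma was methanol-precipitated with theophylline internal standard and analysed by MRM. Cmax and Tmax were read directly; AUC and t1/2 were non-compartmental; results are mean ± SD.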

[2] = ref Ma et al. [2021]; cited from earlier work

AUC0–t [1]	AUC(0-t) [1]	AUC(0-inf) [1]	Cmax [1]	Tmax [1]	half-life [1]	time in which the maximum plasma concentration was achieved ([1]; rats)	AUC0–t and Cmax, steamed versus raw group ([1]; oral dose of raw and steamed P. notoginseng aqueous extracts, rats)	Compound	bioavailability [2]	detection in rat plasma ([1]; after oral administration of P. notoginseng extracts, rats, listed as GRg5)
–	87.7 ± 20.7 ng·h/mL	91.7 ± 19.7 ng·h/mL	28.1 ± 13.1 ng/mL	1.24 ± 0.49 h	3.16 ± 1.73 h	≤ 1.63 h	no significantly difference	CC(C)=CCC[C@](C)(O[C@@H]1O[C@H](CO)[C@@H](O)[C@H](O)[C@H]1O)[C@H]1CC[C@]2(C)[C@@H]1[C@H](O)C[C@@H]1[C@@]3(C)CC[C@H](O)C(C)(C)[C@@H]3[C@@H](O[C@@H]3O[C@H](CO)[C@@H](O)[C@H](O)[C@H]3O[C@@H]3O[C@@H](C)[C@H](O)[C@@H](O)[C@H]3O)C[C@]12C [Re, ginsenoside Re]	–	–
176.63 ± 42.49 ng/h/mL	808 ± 382 ng·h/mL	861 ± 355 ng·h/mL	66.7 ± 32.8 ng/mL	9.33 ± 2.07 h	7.92 ± 6.73 h	≤ 9.33 h	–	CC(C)=CCC[C@](C)(O[C@@H]1O[C@H](CO)[C@@H](O)[C@H](O)[C@H]1O)[C@H]1CC[C@]2(C)[C@@H]1[C@H](O)C[C@@H]1[C@@]3(C)CC[C@H](O)C(C)(C)[C@@H]3[C@@H](O[C@@H]3O[C@H](CO)[C@@H](O)[C@H](O)[C@H]3O)C[C@]12C [Rg1, ginsenoside Rg1]	–	–

The remaining lines, values behind:

Compound	AUC0–t [1]	AUC(0-t) [1]	AUC(0-inf) [1]	Cmax [1]	Tmax [1]	half-life [1]	time in which the maximum plasma concentration was achieved ([1]; rats)	AUC0–t and Cmax, steamed versus raw group ([1]; oral dose of raw and steamed P. notoginseng aqueous extracts, rats)	bioavailability [2]	detection in rat plasma ([1]; after oral administration of P. notoginseng extracts, rats, listed as GRg5)
CC(C)=CCC[C@](C)(O[C@@H]1O[C@H](CO[C@@H]2O[C@H](CO)[C@@H](O)[C@H](O)[C@H]2O)[C@@H](O)[C@H](O)[C@H]1O)[C@H]1CC[C@]2(C)[C@@H]1[C@H](O)C[C@@H]1[C@@]3(C)CC[C@H](O[C@@H]4O[C@H](CO)[C@@H](O)[C@H](O)[C@H]4O[C@@H]4O[C@H](CO)[C@@H](O)[C@H](O)[C@H]4O)C(C)(C)[C@@H]3CC[C@]12C [Rb1, ginsenoside Rb1]	5094.06 ± 1453.14 ng/h/mL	15100 ± 2380 ng·h/mL	15200 ± 2440 ng·h/mL	997 ± 144 ng/mL	8.67 ± 1.63 h	9.58 ± 1.11 h	–	–	–	–
CC(C)=CCC[C@](C)(O[C@@H]1O[C@H](CO)[C@@H](O)[C@H](O)[C@H]1O)[C@H]1CC[C@]2(C)[C@@H]1[C@H](O)C[C@@H]1[C@@]3(C)CC[C@H](O[C@@H]4O[C@H](CO)[C@@H](O)[C@H](O)[C@H]4O[C@@H]4O[C@H](CO)[C@@H](O)[C@H](O)[C@H]4O)C(C)(C)[C@@H]3CC[C@]12C [Rd, ginsenoside Rd]	1396.89 ± 595.14 ng/h/mL	3630 ± 569 ng·h/mL	4170 ± 733 ng·h/mL	164 ± 28.8 ng/mL	8.67 ± 2.73 h	13.9 ± 1.71 h	–	–	–	–
CC(C)=CC/C=C(\C)[C@H]1CC[C@]2(C)[C@@H]1[C@H](O)C[C@@H]1[C@@]3(C)CC[C@H](O[C@@H]4O[C@H](CO)[C@@H](O)[C@H](O)[C@H]4O[C@@H]4O[C@H](CO)[C@@H](O)[C@H](O)[C@H]4O)C(C)(C)[C@@H]3CC[C@]12C [Rg5, ginsenoside Rg5]	–	–	–	–	–	–	–	–	0.67%	could not be detected
